TRPC6 activator = mouse TRPC6 channel activators, primary screen, cell-based, HEK293, membrane potential dye | HEK293-TRPC6 membrane potential dye fluorescence; hits give high values | B-score at 10 µM | 310,000 compounds, 0.13% hits;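 active means B-score of the integrated fluorescence ratio above library mean plus 3 SD, and starting fluorescence ratio within library mean plus 5 SD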;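 further: higher score means more depolarization so channel activation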
TRPC6 inhibitor = mouse TRPC6 channel inhibitors, primary screen, cell-based, HEK293, membrane potential dye; B-score at 10 µM; 310,000 compounds, 1.1% hits; ACh-evoked depolarization; hits give low values; Short transient receptor potential channel 6 (Mus musculus), Q61143;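 active means B-score under library mean minus 3 SD, initial fluorescence not abnormally high, positive integrated signal ratio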;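 further: B-score derived from integrated fluorescence ratio over the kinetic read; more negative B-score means stronger inhibition of depolarization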
TRPC4 PAM = positive allosteric modulators of TRPC4, primary screen, cell-based, mouse TRPC4beta, HEK293 mu-opioid, Fluo-4 calcium; Short transient receptor potential channel 4 (Mus musculus), Q9QUQ5; DAMGO EC20, Fluo-4 Ca2+ flux; hits give high values; B-score at 10 µM; 310,000 compounds, 0.42% hits; AID 2227, 2009;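 active means B-score of calcium response area above 5 SD of library B-scores, with initial fluorescence ratio within 5 SD of library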;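 further: B-score of integrated fluorescence ratio over time as area under calcium response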
Target sequence (Q9QUQ5 whole entry, looked up): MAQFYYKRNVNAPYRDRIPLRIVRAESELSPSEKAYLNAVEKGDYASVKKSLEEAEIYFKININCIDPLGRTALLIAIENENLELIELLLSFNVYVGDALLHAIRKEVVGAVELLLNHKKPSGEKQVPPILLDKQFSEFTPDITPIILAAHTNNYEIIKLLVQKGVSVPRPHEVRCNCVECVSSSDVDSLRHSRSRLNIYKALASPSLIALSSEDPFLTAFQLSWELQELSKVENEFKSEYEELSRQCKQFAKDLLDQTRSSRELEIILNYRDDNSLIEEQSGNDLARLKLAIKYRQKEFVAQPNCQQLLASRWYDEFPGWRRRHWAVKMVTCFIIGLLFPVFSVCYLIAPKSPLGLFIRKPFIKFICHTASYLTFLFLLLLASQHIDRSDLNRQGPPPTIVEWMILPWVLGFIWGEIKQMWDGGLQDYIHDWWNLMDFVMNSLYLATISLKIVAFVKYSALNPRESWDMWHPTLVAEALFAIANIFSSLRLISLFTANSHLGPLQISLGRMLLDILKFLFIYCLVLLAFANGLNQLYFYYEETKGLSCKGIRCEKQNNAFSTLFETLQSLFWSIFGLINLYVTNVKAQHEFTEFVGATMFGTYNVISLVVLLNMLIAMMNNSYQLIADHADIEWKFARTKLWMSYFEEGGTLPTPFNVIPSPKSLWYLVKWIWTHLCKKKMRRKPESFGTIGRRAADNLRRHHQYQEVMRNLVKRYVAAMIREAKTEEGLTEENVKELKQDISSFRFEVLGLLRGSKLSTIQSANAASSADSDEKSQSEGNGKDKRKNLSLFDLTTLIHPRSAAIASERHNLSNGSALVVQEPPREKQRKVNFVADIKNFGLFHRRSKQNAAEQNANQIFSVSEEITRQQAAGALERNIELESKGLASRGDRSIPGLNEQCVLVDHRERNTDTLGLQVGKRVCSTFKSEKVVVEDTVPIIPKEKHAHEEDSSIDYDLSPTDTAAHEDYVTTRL
TRPC4 agonist = activators of mouse TRPC4 channel, primary screen, Fluo4 calcium, HEK293 TRPC4beta/mu-opioid cells; B-score at 10 µM; 310,000 compounds, 0.49% hits; Fluo4 calcium fluorescence; hits give high values; Short transient receptor potential channel 4 (Mus musculus), Q9QUQ5;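 active means B-score above 5 SD of library B-scores, and initial fluorescence ratio not above library mean plus 5 SD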;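 further: positive B-score marks a calcium rise read as TRPC4 activation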
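Assay system – TRPC4beta and mu-opioid receptor HEK293 stable cells · Measured by – Fluo4 fluorescence, kinetic · Schedule – dye loading 45 min room temperature, 110 s kinetic read · Read-out – B-scored integrated calcium fluorescence ratio · Controls – buffer and maximal DAMGO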
TRPC4 block = inhibitors of mouse TRPC4 channel, primary screen, Fluo4 calcium, HEK293 TRPC4beta/mu-opioid cells. Short transient receptor potential channel 4 (Mus musculus), Q9QUQ5. 300,000 compounds, 0.39% hits. AID 2247, 2010. B-score at 10 µM. DAMGO-evoked Fluo4 calcium flux; hits give low values;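 active means B-score over 3 SD under the library average, no early fluorescence shift, positive overall ratio signal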
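Assay system – HEK293 line stably carrying TRPC4beta and mu-opioid receptor · Doses – single dose · Detection – Fluo4 calcium-dye fluorescence, kinetic read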
TRPC4 sel inh 2 = second selectivity test of TRPC6 inhibitors: effect on mouse TRPC4; shares compounds with TRPC6 inhibitor; HEK293 TRPC4/MOR, membrane potential dye fluorescence; channel activated by saturating DAMGO dose; inhibition, % at 10 µM; 920 compounds, 42% hits; AID 2776;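 active means compounds whose fluorescence signal differed from control wells by over 3 SD, either direction, in both duplicate plates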
TRPC4 spec = mouse TRPC4 modulation by TRPC6 hits, confirmation, selectivity assay for TRPC6 inhibitor project, cell-based, HEK293 TRPC4/mu-opioid, membrane potential dye; activity change, negative = inhibition, % at 10 µM; shares compounds with TRPC6 inhibitor; 920 compounds, 61% hits; membrane potential fluorescence;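 active means rise or fall in signal beyond 3 SD of buffer-only wells in both replicate plates, either sign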;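 further: integrated kinetic ratio of fluorescence range over baseline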
HEK293 MPD ctr 2-1 = nonspecific membrane potential effects, parental HEK293, confirmation, counter-screen for TRPC6 inhibitor project, cell-based, second counter screen; shares compounds with TRPC6 inhibitor; parental HEK293 membrane potential dye fluorescence; maximal acetylcholine challenge after compound addition; signal change vs control, % at 10 µM; 920 compounds, 31% hits; AID 2779, 2010;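 active means membrane potential signal moving either way by over 3 SD of the maximum-effect control, in both duplicate plates, meaning non-specific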
HEK293 MPD ctr-1 = membrane potential modulation in parental HEK293, confirmation, counter-screen for TRPC6 inhibitor project, cell-based; membrane potential signal change, % at 10 µM; AID 2780, 2010; 920 compounds, 60% hits; parental HEK293 membrane potential dye fluorescence; shares compounds with TRPC6 inhibitor;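 active means membrane potential signal shifting up or down by more than 3 SD of buffer-only wells, on both duplicate plates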
HEK293 MPD ctr-2 = parental HEK293 membrane potential modulation, confirmation, counter-screen for TRPC6 modulator project, cell-based. membrane potential signal change, % at 10 µM. shares compounds with TRPC6 inhibitor. 2,400 compounds, 51% hits. membrane potential dye fluorescence;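 active means membrane potential signal moves up or down beyond 5 SD from buffer-only wells, on both duplicate plates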
HEK293 MPD ctr 2-2 = second counter-screen for TRPC6 modulators: effect in parental HEK293 cells | shares compounds with TRPC6 inhibitor | membrane potential dye fluorescence; after compound, maximal acetylcholine stimulation | inhibition, % at 10 µM | 2,400 compounds, 14% hits;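 active means membrane potential signal drops by more than 5 SD from the mean control signal, in both duplicate plates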;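 further: plate controls were acetylcholine ECmax control wells for no effect and buffer only wells for full effect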
TRPC4/MOR mod = TRPC4 modulation by TRPC6 hit compounds, confirmation, selectivity assay for TRPC6 modulator project, cell-based, HEK293 TRPC4/mu-opioid, membrane potential dye, mouse | shares compounds with TRPC6 inhibitor | membrane potential fluorescence | percent change from control (negative = decrease, positive = increase), % at 10 µM | 2,400 compounds, 69% hits;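 active means membrane potential signal moved up or down beyond 5 SD of buffer control wells, in both duplicate plates, actives on both sides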;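 further: plate controls were assay buffer wells for no effect and DAMGO maximal-effect wells for full effect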
TRPC4/MOR inh 2 = mouse TRPC4 off-target activity of TRPC6 modulators, second screen | shares compounds with TRPC6 inhibitor | HEK293 TRPC4/mu-opioid, membrane potential dye fluorescence; stimulated with maximal-effect DAMGO | inhibition, % at 10 µM | 2,400 compounds, 55% hits | AID 488928;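 active means drop in membrane potential signal beyond 5 SD of the control wells in both duplicate plates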;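 further: TRPC4 counter screen for TRPC6 hits run under conditions tuned for TRPC6 not TRPC4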
TRPC6 block conf = mouse TRPC6 channel inhibitors, confirmation, HEK293 cells, membrane potential dye, duplicate | shares compounds with TRPC6 inhibitor | ACh-evoked depolarization | inhibition, % at 10 µM | 3,300 compounds, 43% hits;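 active means fluorescence ratio falls more than 5 SD below the full-stimulation control mean, in both duplicate runs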;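 further: integrated fluorescence ratio of peak minus minimum over baseline after agonist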
TRPC6 act confirm = mouse TRPC6 channel activators, confirmation, HEK293 cells, membrane potential dye, duplicate. shares compounds with TRPC6 inhibitor. HEK293-TRPC6 membrane potential dye fluorescence, FDSS. activation, % at 10 µM. 2,800 compounds, 11% hits. AID 488961, 2010;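 active means ratio signal rise beyond 5 SD above unstimulated control wells' mean, seen in both duplicate runs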;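 further: plate controls were buffer EC0 wells for no effect and acetylcholine ECmax response for full effect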
Numbers without * were called inactive; i = inactive; . = no result shown. This is a sample that favours compounds with a hit; in the whole collection about 2.3% have one here.

SMILES	TRPC6 activator	TRPC6 inhibitor	TRPC4 PAM	TRPC4 agonist	TRPC4 block	HEK293 MPD ctr-2	HEK293 MPD ctr 2-2	TRPC4/MOR mod	TRPC4/MOR inh 2	TRPC6 block conf	TRPC6 act confirm	others
O=C(CN1CCOCC1)Nc1ccc(NC(=O)c2ccccc2F)cc1	i	i	i	i	i	.	.	.	.	.	.
CC[C@@H]1[C@H]2CCCC(=O)N3CC[C@@H](C[C@H]1O)[C@@H]23	i	i	i	i	.	.	.	.	.	.	.
Cc1ccc(S(=O)(=O)n2c(N)nc3ccccc32)cc1	i	-8.44*	i	i	i	.	.	.	.	63.5%*	i	TRPC4 sel inh 2=i;TRPC4 spec=i;HEK293 MPD ctr 2-1=38.0%*;HEK293 MPD ctr-1=i
COc1ccc(-c2cc3nc4n(c(=O)c3s2)CCC4)cc1	i	i	i	i	i	.	.	.	.	.	.
CCn1cc(Br)c(C(=O)NCc2ccco2)n1	i	-5.82*	i	i	i	i	i	i	i	i	i
CN(Cc1ccccc1)c1ccc(C(CC(N)=O)NC(=O)c2ccccc2)cc1[N+](=O)[O-] (centres undefined)	i	i	i	i	i	.	.	.	.	.	.
CCCCN(C)CCCNC(=O)CS(=O)Cc1nc(-c2ccc(OC)c(OC)c2)oc1C (centres undefined)	i	i	i	i	i	.	.	.	.	.	.
Nc1c(C(=O)N2CCOCC2)oc2ccccc12	i	-5.43*	i	i	i	i	i	i	i	i	i
COc1cccc(CN2CCC(n3nccc3NC(=O)CCOc3ccccc3)CC2)c1O	i	-10.1*	i	i	i	.	.	.	.	i	i	TRPC4 sel inh 2=i;TRPC4 spec=1.8%*;HEK293 MPD ctr 2-1=i;HEK293 MPD ctr-1=0.8%*
Fc1ccc(C(CCNCc2ccccn2)c2ccc(Cl)cc2)cc1 (centres undefined)	i	-5.19*	i	i	i	188.5%*	i	31.0%*	74.0%*	i	.
